Data set [1] has as its system Vaccinia virus. The experiment in a line: Antiviral activity against Vaccinia virus. The format is functional, organism-based. The conditions noted are these: Orthopoxvirus vaccinia.
Data set [2] deals with La Crosse virus. Nature of the data set: Antiviral activity against La Crosse virus infected in african green monkey Vero cells assessed as inhibition of virus-induced cytopathic effect by fluorometric analysis. The format is functional, organism-based. (In general: Damage to the host cells serves as the signal in cytopathic effect assays.)
The subject of data set [3] is Vaccinia virus. The experiment in a line: Antiviral activity against Vaccinia virus during single experiment set up. Format: functional, organism-based. The conditions noted are these: Orthopoxvirus vaccinia.
Data set [4] concerns Vaccinia virus. The experiment in a line: Antiviral activity against Vaccinia virus at 25 uM during single experiment set up. The format is functional, organism-based. The conditions noted are these: Orthopoxvirus vaccinia.
In data set [5] the test system is La Crosse virus. Nature of the data set: Antiviral activity against La Crosse virus infected in african green monkey Vero cells assessed as inhibition of virus-induced cytopathic effect at 25 uM during single experiment set up by fluorometric analysis. Format: functional, organism-based.
The subject of a further data set is Vero. The experiment in a line: Cytotoxicity against african green monkey Vero cells. The conditions noted are these: chlorocebus sabaeus. The format is cell-based.
Data set [6] relates to La Crosse virus. The experiment in a line: Antiviral activity against La Crosse virus infected in african green monkey Vero cells assessed as inhibition of virus-induced cytopathic effect at 5 uM after 4 days by spectrophotometric analysis. Format: functional, organism-based. The procedure, abridged: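 Primary screen run at one fixed concentration of 5 μM. Compounds active at that level were then carried into dose-response testing (0.009–25 μM) against RVFV and LACV.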

Another data set has as its system Rift Valley fever virus. Nature of the data set: Antiviral activity against Rift Valley fever virus at 5 uM. Format: functional, organism-based. The procedure, abridged:
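Single-concentration primary screen at 5 μM. Molecules active there and bearing viable scaffolds were then taken into concentration-response testing over 0.009–25 μM.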

The subject of data set [7] is La Crosse virus. Nature of the data set: Antiviral activity against La Crosse virus infected in african green monkey Vero cells assessed as inhibition of virus-induced cytopathic effect during single experiment set up by fluorometric analysis. Format: functional, organism-based.
Data set [8] relates to Vaccinia virus. The experiment in a line: Antiviral activity against Vaccinia virus at 25 uM during one experiment of multiple experiment set up. Format: functional, organism-based. The note with it: Orthopoxvirus vaccinia.
Data set [9] in a line: Solubility of the compound in water. The format is physicochemical.
The nature of data set [10]: Solubility of the compound in simulated gastric fluid. The format is physicochemical.
The nature of data set [11]: Solubility of the compound in Caco2 transport buffer. The format is physicochemical, Caco-2. (Caco-2 monolayers are a common model of the intestinal barrier.)
The test system of a further data set is Ebolavirus. Nature of the data set: Antiviral activity against Ebola virus. Format: functional.
Data set [12] relates to Human immunodeficiency virus 1. The experiment in a line: Antiviral activity against Human immunodeficiency virus 1. Format: functional, organism-based.
In another data set the test system is Tacaribe virus. The experiment in a line: Antiviral activity against Tacaribe virus. Format: functional, organism-based. The conditions noted are these: Mammarenavirus tacaribeense.
The subject of data set [13] is Mammarenavirus choriomeningitidis. Nature of the data set: Antiviral activity against Lymphocytic choriomeningitis virus. Format: functional.
In data set [14] the test system is Encephalomyocarditis virus. The experiment in a line: Antiviral activity against Encephalomyocarditis virus. The format is functional, organism-based.
For a further data set, the system named is Sindbis virus. Nature of the data set: Antiviral activity against Sindbis virus. Format: functional, organism-based.
The test system of another data set is Dengue virus. Nature of the data set: Antiviral activity against Dengue virus. The format is functional, organism-based.
The subject of data set [15] is Orthohantavirus andesense. Nature of the data set: Antiviral activity against Andes virus. The format is functional.
Data set [16] concerns Respiratory syncytial virus. Nature of the data set: Antiviral activity against Respiratory syncytial virus. Format: functional, organism-based.
Data set [17] concerns unidentified influenza virus. The experiment in a line: Antiviral activity against influenza virus. Format: functional, organism-based.

Calls of active or inactive are those of the source. No cut-off for these calls is given here.

The EC50 is the concentration needed to bring the measured effect to its halfway point. For `CC(C)(C)c1ccc(C(=O)NC(=S)Nc2ccccc2C(=O)O)cc1`, the EC50 is over 25 µM in the data set with Vaccinia virus [1], over 25 µM in the data set on La Crosse virus [2] and 2.29 µM with Vaccinia virus [3].

As to `CC(C)(C)c1ccc(C(=O)NC(=S)Nc2ccc(CN3CCOCC3)cc2)cc1`, the EC50 with Vaccinia virus [1] and with La Crosse virus [2] was over 25 µM in each case. The outcome with Vaccinia virus [4] and with La Crosse virus [5] was inactive. Moreover, in the data set on Vero, the Activity result was “Toxic”.

Regarding `CC(C)(C)c1ccc(C(=O)NC(=S)Nc2ccccc2Cl)cc1`, the result with La Crosse virus [6] and in the data set on Rift Valley fever virus was Active. The EC50 with Vaccinia virus [1] amounted to 0.35 µM; in the data set with La Crosse virus [2], 0.28 µM.

Consider `CC(C)(C)c1ccc(C(=O)NC(=S)Nc2ccccc2CN)cc1`, for which the EC50 is over 25 µM in the data set with Vaccinia virus [1], over 25 µM with La Crosse virus [2] and 6.93 µM with La Crosse virus [7].

Turning to `CNc1cccc(C(=O)Nc2ccc(NC(=S)NC(=O)c3ccc(C(C)(C)C)cc3)cc2OC)c1.Cl`, the figures for the EC50 in the data set with Vaccinia virus [1] and in the data set on La Crosse virus [2] were 1.63 µM and over 25 µM, respectively. Further, the Activity result with Vero is “Toxic”.

As to `COc1cc(NC(=S)NC(=N)c2ccc(C(C)(C)C)cc2)ccc1NC(=O)c1ccccc1Cl`, the EC50 with Vaccinia virus [1] amounted to 7.64 µM; with La Crosse virus [2], 3.01 µM. In addition, the outcome with Vaccinia virus [8] was inactive.

As to `Cc1ccc(O)c(NC(=S)NC(=O)c2ccc(C(C)(C)C)cc2)c1`, the 50% effective concentration (EC50) in the data set on Vaccinia virus [1] and in the data set with La Crosse virus [2] was over 25 µM in each case. Further, the Activity result in the data set with Vero is listed as “Toxic”.

For the compound `CC(C)(C)c1ccc(C(=O)NC(=S)Nc2ccc(N)c(N)c2)cc1`, the EC50 was over 25 µM with Vaccinia virus [1], over 25 µM in the data set with La Crosse virus [2] and 7.78 µM with Vaccinia virus [3].

In the case of `CC(C)(C)c1ccc(C(=O)NC(=S)Nc2ccc(CN3CCCCC3)cc2)cc1`, the EC50 in the data set on Vaccinia virus [1] and in the data set with La Crosse virus [2] was over 25 µM throughout. For the same compound, the outcome in the data set on Vaccinia virus [4] and with La Crosse virus [5] was inactive. Also, the Activity result in the data set on Vero was “Toxic”.

The solubility is the dissolved amount per volume that the medium holds. `CNc1ccc(NC(=S)NC(=O)c2ccc(C(C)(C)C)cc2)c(Cl)c1.Cl`: the results for the EC50 in the data set on Vaccinia virus [1] and in the data set with La Crosse virus [2] were 0.33 µM and 0.24 µM, respectively. The solubility was 0.2 µg/mL in data set [9]; 3.2 µg/mL in data set [10] (simulated gastric fluid, read-out: solubility); 0.1 µg/mL in [11].

As for `CC(C)(C)c1ccc(C(=O)NC(=S)Nc2ccc(N3CCOCC3)cc2)cc1`, the EC50 with Vaccinia virus [1] and in the data set on La Crosse virus [2] was over 25 µM throughout. The outcome with Vaccinia virus [4] and with La Crosse virus [5] was inactive. The Activity entry in the data set with Vero was “Toxic”.

Take `CN(C)c1ccc(NC(=S)NC(=O)c2ccc(C(C)(C)C)cc2)c(Cl)c1.Cl`: the EC50 with Vaccinia virus [1] is 3.26 µM; in the data set on La Crosse virus [2], 1.55 µM. Besides, the solubility result in data set [10] (simulated gi fluid, BLD = below limit of detection) is reported as “BLD”.

For the compound `CNc1ccc(C(=O)Nc2ccc(NC(=S)NC(=O)c3ccc(C(C)(C)C)cc3)cc2OC)cc1.Cl`, the EC50 in the data set with Vaccinia virus [1] is 0.81 µM; in the data set with La Crosse virus [2], over 25 µM. For the same compound, in the data set on Vaccinia virus [4], the outcome was inactive. In the data set with Vero, the Activity entry is recorded as “Toxic”.

`CC(C)(C)c1ccc(C(=O)NC(=S)Nc2ccc(N3CCCCC3)cc2)cc1`: the EC50 in the data set with Vaccinia virus [1] and in the data set on La Crosse virus [2] was over 25 µM each time. The outcome with Vaccinia virus [4] and with La Crosse virus [5] was inactive. The Activity entry in the data set with Vero is “Toxic”.

Take `CC(=O)N1CCN(c2ccc(NC(=S)NC(=O)c3ccc(C(C)(C)C)cc3)cc2)CC1`: the EC50 in the data set on Vaccinia virus [1] and in the data set on La Crosse virus [2] was over 25 µM each time. The result in the data set on Vaccinia virus [4] and with La Crosse virus [5] was inactive. The Activity entry in the data set with Vero is given as “Toxic”.

Consider `COc1cc(NC(=S)NC(=O)c2ccc(C(C)(C)C)cc2)ccc1NC(=O)c1ccccc1Cl`, for which the result (in the data set with La Crosse virus [6]; with Rift Valley fever virus; in the data set with Ebolavirus; in data set [12]; in the data set with Tacaribe virus; in data set [13]) was Active. The outcome (in data set [14]; with Sindbis virus; in the data set with Dengue virus; in data set [15]; in [16]; in data set [17]) was Active. For the same compound, the 50% effective concentration (EC50) in the data set with Vaccinia virus [1] was found to be 0.25 µM; in the data set on La Crosse virus [2], 0.27 µM.

Values taken from ChEMBL document CHEMBL2040790 (Bioorg Med Chem Lett, 2012).
